Source: PubChem
PAFAH1B2 inh = blocks human PAF acetylhydrolase 1b catalytic subunit 2; P68402; recombinant PAFAH1B2, FP-rhodamine activity probe, fluorescence polarization; inhibition, % at 3.39 µM; actives 1.2% (n = 340,000); AID 492953;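 active = inhibition above the mean of all tested compounds plus 3 SD, cut at about 24% in these data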;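 note: 0% = enzyme with DMSO and 100% = wells lacking PAFAH1B2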
Target sequence (P68402 whole entry, looked up): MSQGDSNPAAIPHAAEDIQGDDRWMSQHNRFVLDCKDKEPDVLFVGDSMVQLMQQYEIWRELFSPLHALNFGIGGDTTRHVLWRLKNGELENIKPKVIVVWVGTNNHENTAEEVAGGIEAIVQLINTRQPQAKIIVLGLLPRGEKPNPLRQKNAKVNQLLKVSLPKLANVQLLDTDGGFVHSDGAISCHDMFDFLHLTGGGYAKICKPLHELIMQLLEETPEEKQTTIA
Apaf1 inhib = blocks human Apaf-1 apoptosome activity. O14727. reconstituted apoptosome caspase-3 activity, DEVD-Rh110 fluorescence. inhibition, % at 20 µM. actives 0.71% (n = 330,000). AID 489030; active = inhibition of at least 40% at 20 µM;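 note: plate controls were DMSO wells for no effect and DEVD-CHO caspase inhibitor wells for full effect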
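Material: biochemical Apaf-1 apoptosome reconstitution. Medium: Hepes buffer, pH 7.5. Also added: cytochrome c activation, bis-DEVD rhodamine 110 substrate. Timing: 30 min compound preincubation, 50 min activation, room temperature. Measured by: rhodamine 110 fluorescence at Ex 480/Em 540 nm.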
PAFAH2 FP inh = PAFAH2 (human) inhibition | recombinant PAFAH2, FP-rhodamine activity probe, fluorescence polarization | inhibition, % at 3.39 µM | actives 0.99% (n = 340,000) | AID 492956;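 active = inhibition above the mean over all tested compounds plus 3 SD, cut at about 30% in these data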;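 note: inhibitors block probe labeling of enzyme so polarization drops; 0% = enzyme with DMSO and 100% = wells lacking PAFAH2 protein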
PAFAH1B3 inh = PAFAH1B3 (human) inhibition. recombinant PAFAH1B3, FP-rhodamine probe, fluorescence polarization. inhibition, % at 3.39 µM. actives 0.28% (n = 340,000). AID 492972;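 active = inhibition above the screen-wide average of all tested compounds plus 3 SD, cut at about 25% in these data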;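 note: 0% = enzyme with DMSO only and 100% = wells lacking PAFAH1B3 protein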
PREPL inh = inhibits the human prolyl oligopeptidase-like enzyme. actives 0.68% (n = 320,000). inhibition, % at 5.96 µM. recombinant PREPL, fluorescence polarization activity-based probe. AID 2751. Q4J6C6; in the data active = inhibition above about 43%;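 note: 0% = enzyme with DMSO and 100% = wells lacking enzyme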
pPAFAH inh = inhibitors of human plasma PAF acetylhydrolase (pPAFAH) | recombinant pPAFAH, FP-rhodamine probe fluorescence polarization | inhibition, % at 3.39 µM | actives 1.5% (n = 330,000);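 active = inhibition above the mean inhibition across the screen plus 3 SD, cut at about 25% in these data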;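 note: inhibitors block binding of the rhodamine activity-based probe so polarization drops; 0% = enzyme with DMSO and 100% = wells lacking pPAFAH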
Target sequence (Q13093 whole entry, looked up): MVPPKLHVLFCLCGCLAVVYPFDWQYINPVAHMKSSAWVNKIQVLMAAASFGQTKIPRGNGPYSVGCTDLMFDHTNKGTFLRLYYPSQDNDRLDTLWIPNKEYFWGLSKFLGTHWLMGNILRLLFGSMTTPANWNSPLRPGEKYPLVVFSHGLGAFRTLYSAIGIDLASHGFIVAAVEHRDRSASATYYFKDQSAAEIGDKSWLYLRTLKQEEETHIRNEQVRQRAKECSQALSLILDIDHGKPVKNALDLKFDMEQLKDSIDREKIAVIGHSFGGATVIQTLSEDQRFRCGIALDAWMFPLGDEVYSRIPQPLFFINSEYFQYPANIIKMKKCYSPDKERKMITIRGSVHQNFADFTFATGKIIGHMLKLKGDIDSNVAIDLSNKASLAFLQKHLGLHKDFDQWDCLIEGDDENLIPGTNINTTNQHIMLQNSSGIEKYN
PAFAH2 confirm = PAFAH2 (human) inhibition, confirmed; shares compounds with PAFAH2 FP inh; recombinant PAFAH2, FP-rhodamine activity probe, fluorescence polarization; inhibition, % at 3.39 µM; actives 65% (n = 2,300); AID 493030;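 active = mean inhibition over three repeats above a set limit taken from the earlier primary screen, cut at about 30% in these data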;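 note: inhibitor blocks binding of rhodamine activity probe so polarization falls; 0% = enzyme with DMSO and 100% = wells lacking PAFAH2 protein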
Numbers without * were called inactive; nt = no result shown. Only some compounds are listed: those with a hit (about 3.5% of all), similar ones and a draw of the others.

SMILES | PAFAH1B2 inh | Apaf1 inhib | PAFAH2 FP inh | PAFAH1B3 inh | PREPL inh | pPAFAH inh | PAFAH2 confirm
CN1C2CCC1CC(NC(=O)c1cccc(C(F)(F)F)c1)C2 (centres undefined) | 21 | -6 | 32* | 18 | 4 | 4 | -2
O=C(OCC(=O)c1cccc2ccccc12)c1ccc(CO)cc1 | 2 | 7 | 48* | 8 | 8 | 0 | 25
CCOc1ncccc1C(=O)OCC(=O)NC1CCCCCC1 | 4 | 3 | 84* | -2 | nt | nt | 79*
O=C(O)c1ccccc1NSc1ccccc1[N+](=O)[O-] | 4 | -4 | 37* | 6 | -3 | 13 | 26
CN(CC(=O)Nc1ccccc1C(=O)NC1CC1)Cc1ccc(Cl)s1 | 7 | 2 | -3 | 4 | -1 | -1 | nt
CC[C@H](C)[C@H]1CNC(=S)N1CC1CCN(CCCCc2ccccc2)CC1 | 6 | nt | 1 | 9 | nt | nt | nt
COC(=O)c1ccc(OC(=O)CS(=O)c2ccccc2[N+](=O)[O-])cc1 (centres undefined) | 3 | 5 | 0 | -6 | 11 | -2 | nt
CCS(=O)c1ccccc1C(=O)OCC(=O)Nc1cccc(S(=O)(=O)N2CCCCC2)c1 (centres undefined) | 0 | 17 | 59* | -7 | 11 | -2 | 53*
CN(C)c1cccc(C(=O)OCC(=O)NC2CCCC2)c1 | 5 | 11 | 77* | 7 | 23 | 23 | 78*
CCOC(=O)CCc1ccc(NC(=O)/C=C/c2ccc([N+](=O)[O-])o2)cc1 | -1 | nt | 0 | 8 | nt | nt | nt
CC(=O)Nc1ccc(C(=O)OCC(=O)NCc2cccs2)cc1 | -6 | -13 | 72* | 1 | 3 | 1 | 38*
Cc1ccc2cc(/C=N/NC(=O)c3ccc(F)cc3)c(Cl)nc2c1 | 0 | -4 | 2 | 5 | -3 | -2 | nt
CCOc1ccc(OCc2ccc(C(=O)N3N=C(C(F)F)CC3(O)C(F)F)o2)cc1 (centres undefined) | -1 | -2 | -1 | -1 | -1 | 2 | nt
O=C(OCc1nnc(-c2ccc(Cl)cc2)o1)c1ccncc1 | -1 | 2 | 1 | 4 | -5 | 5 | nt
O=C(COC(=O)c1ccc(Br)cc1)NCc1ccccc1 | 1 | 3 | 31* | 8 | 8 | 11 | 25
COC(=O)c1cc(C(=O)c2ccc(Cl)cc2)n2c(=O)/c(=C\N(C)C)sc12 | 3 | 1 | -9 | 2 | 22 | 10 | nt
Cc1ccc(S(=O)(=O)N(CC(=O)Nc2ccccc2C(=O)O)c2cccc(Cl)c2C)cc1 | 10 | 9 | 32* | -10 | -7 | -5 | 29
COc1ccc(/C=N/NC(=O)CN(Cc2ccccc2)S(=O)(=O)c2ccc3c(c2)OCCO3)cc1 | -1 | 4 | -5 | -3 | -38 | 16 | nt
C#CCOCCOCCOCCNc1nc(N2CCN(C(=O)[C@H](Cc3ccc(O)cc3)n3cc([C@@H](N)CC(C)C)nn3)CC2)nc(N2CCN(C(=O)[C@H](Cc3ccc(O)cc3)n3cc([C@@H](N)CC(C)C)nn3)CC2)n1 | nt | 13 | nt | nt | 21 | 4 | nt
CCN(C(=O)COC(=O)c1cc(-c2ccc(C)o2)nc2ccccc12)C1CCS(=O)(=O)C1 (centres undefined) | -2 | -5 | 45* | -3 | 0 | 5 | 0
CC(C)n1nc(C(=O)Nc2nc3ccc(S(C)(=O)=O)cc3s2)c2ccccc2c1=O | -3 | -30 | 2 | 3 | -1 | -4 | nt
COc1ccccc1/C=C/C1=NC(=C\C=C/c2ccccc2)/C(=O)O1 | -10 | 7 | -7 | -5 | -6 | 12 | nt
Cc1ccc(NC(=O)COC(=O)c2ccc3c(c2)OCCO3)cc1 | -3 | 1 | 86* | 8 | -1 | 9 | 85*
O=C1CCCN1C(=O)CSc1nnnn1-c1ccccc1 | 12 | -13 | 37* | 6 | 6 | 2 | 31*
N=c1nc2n(cc1F)C1OC(CO)C(O)C1O2 (centres undefined) | 1 | nt | 4 | -1 | nt | nt | nt
SMILES | PAFAH1B2 inh | Apaf1 inhib | PAFAH2 FP inh | PAFAH1B3 inh | PREPL inh | pPAFAH inh | PAFAH2 confirm
CN(C)c1ccc(C2Nc3ccccc3C(=O)N2CCCN2CCOCC2)cc1 (centres undefined) | 3 | -2 | -8 | 5 | 21 | 3 | nt
O=C(COC(=O)/C=C/c1ccccc1Cl)NCC1CCCO1 (centres undefined) | 4 | -10 | 27 | 3 | 7 | 21 | nt
Cc1ccc(/C=C/C(=O)OCC(=O)Nc2cccc(S(=O)(=O)N(C)C)c2)o1 | 3 | 2 | 67* | -1 | 6 | 6 | 39*
Nc1nnc(CC(=O)N/N=C/c2ccc(-c3ccc(Cl)cc3Cl)o2)s1 | -1 | -26 | 50* | -13 | -9 | 15 | 31*
CS(=O)(=O)c1ccc(Cl)c(NC(=O)COC(=O)CCN2C(=O)C3CC=CCC3C2=O)c1 (centres undefined) | 2 | nt | 1 | 1 | nt | nt | nt
Cn1nnnc1SCC1=C(C(=O)O)N2C(=O)C(NC(=O)C3CC3c3ccccc3)C2SC1 (centres undefined) | 7 | 0 | 44* | -3 | -4 | 1 | 6
Nc1c(Cl)cc(Cl)cc1C(=O)OCC(=O)N1CCCC1=O | 14 | 7 | 40* | 0 | 10 | 3 | 36*
CCN(C(=O)c1ccc2c(c1)OCO2)C12CC3CC(CC(C3)C1)C2 | 11 | 14 | 40* | 5 | 3 | 7 | 35*
COc1ccc(-c2c(=O)n(OCc3ccccc3[N+](=O)[O-])c3ccccc3[n+]2[O-])c(OC)c1 | 6 | -11 | 7 | -1 | 18 | 4 | nt
COC(=O)c1cc(C(=O)c2cc(Br)ccc2O)coc1=N | 2 | 9 | 31* | 0 | 16 | 1 | 5
CC(=O)[C@@H]1[C@@H](C(=O)c2ccc(F)cc2)[C@]2(C(=O)Nc3ccccc32)[C@H]2C=Cc3cc(F)ccc3N12 | 1 | -9 | 0 | -2 | 1 | 6 | nt
CN(Cc1cccs1)C(=O)/C=C/c1ccccc1[N+](=O)[O-] | 3 | -1 | -1 | -2 | 4 | 1 | nt
CN(C(=O)c1ccc(NC(=O)Cc2ccc(NC(=O)C3CCCN(C(=O)C4CC4)C3)cc2)cc1)C1CCCC1 (centres undefined) | 4 | nt | -6 | -1 | nt | nt | nt
CCc1noc(C)c1C(=O)OCC(=O)c1ccc(NC(C)=O)cc1F | 1 | -7 | -3 | 6 | 5 | 1 | nt
CC(OC(=O)c1ccc(S(=O)(=O)NCc2ccco2)cc1)C(=O)Nc1ccccc1 (centres undefined) | 4 | 14 | 1 | 14 | -6 | -6 | nt
O=C(COC(=O)c1ccc2[nH]c3c(c2c1)CCCC3)Nc1ccccc1Cl | 1 | 1 | 32* | 8 | 2 | 3 | 23
CC(C)(C)NC(=O)COC(=O)c1ccc(O)cc1 | 0 | -14 | 64* | 1 | 3 | 4 | 53*
COc1ccc(S(=O)(=O)Nc2cccc(N(C)S(C)(=O)=O)c2)cc1C | 0 | -14 | 0 | -4 | -3 | -3 | nt
Cc1occc1C(=O)NNS(=O)(=O)c1ccc(Cl)cc1 | 19 | -1 | 3 | 5 | -3 | 6 | nt
CCOc1ncccc1C(=O)OC(C)C(=O)NC1CCCCC1 (centres undefined) | 0 | 1 | 2 | 3 | nt | nt | nt
N#CCC(=O)Nc1ccc(C(=O)OCC(=O)NCCCc2ccccc2)cc1 | 1 | 11 | 38* | 0 | -20 | 10 | 30*
COc1ccccc1/C=C/C(=O)OCC(=O)NCc1ccc2c(c1)OCO2 | 5 | 5 | 51* | 6 | 1 | 14 | 33*
